Laboratory results: ChEMBL document CHEMBL1143122, “Novel analogs of D-e-MAPP and B13. Part 1: synthesis and evaluation as potential anticancer agents” (Bioorg Med Chem, 2008)

Assays:
MCF7 [1] = assay: Drug level in human MCF7 cells at 10 uM per 10^6 cells after 0.5 hrs; type: ADME, cell-based; conditions: mcf7, 0.5 h
Outline: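 MCF7 cells kept in RPMI 1640 with 10% fetal calf serum at 37 °C, 5% CO2, then treated with 10 μM analog. Intracellular analog measured over time by HPLC-MS in positive-ion MRM mode. Quantified against calibration curves made by spiking an artificial matrix with standards plus internal standard, using analyte/IS peak-area ratios and linear regression. Reported as pmol per 1×10^6 cells.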

K562 = assay: Antiproliferative activity against human K562 cells after 48 hrs; type: functional; conditions: K562, 48 h
Outline: (§1)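 NCI 60-cell screen. Cells were grown in RPMI 1640 with 5% FBS and 2 mM L-glutamine, then plated at 5,000–40,000 cells/well according to doubling time and preincubated for 24 h at 37 °C in 5% CO2. Compounds were dissolved in DMSO at 400× the top final concentration and tested at five 10-fold dilutions from 10−4 to 10−8 M for 48 h. Growth was read spectrophotometrically; GI50 is 50% net protein reduction.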

SK-MEL-2 = assay: Antiproliferative activity against human SKMEL2 cells after 48 hrs; type: functional; conditions: SK-MEL-2, 48 h; outline: as §1
OVCAR-8 = assay: Antiproliferative activity against human OVCAR8 cells after 48 hrs; type: functional; conditions: OVCAR-8, 48 h; outline: as §1
RPMI-8226 = assay: Antiproliferative activity against human RPMI8226 cells after 48 hrs; type: functional; conditions: RPMI-8226, 48 h; outline: as §1
BT-549 = assay: Antiproliferative activity against human BT549 cells after 48 hrs; type: functional; conditions: BT-549, 48 h; outline: as §1
MDA-MB-231 = assay: Antiproliferative activity against human MDA-MB-231 cells after 48 hrs; type: functional; conditions: MDA-MB-231, 48 h; outline: as §1
DU-145 = assay: Antiproliferative activity against human DU145 cells after 48 hrs; type: functional; conditions: DU-145, 48 h; outline: as §1
HOP-92 = assay: Antiproliferative activity against human HOP92 cells after 48 hrs; type: functional; conditions: HOP-92, 48 h; outline: as §1
SNB-75 = assay: Antiproliferative activity against human SNB75 cells after 48 hrs; type: functional; conditions: SNB-75, 48 h; outline: as §1
HCT-15 = assay: Antiproliferative activity against human HCT15 cells after 48 hrs; type: functional; conditions: Homo sapiens, HCT-15, 48 h; outline: as §1
[2] = Antiproliferative activity against human […] cells after 48 hrs; type: functional; outline: as §1
HOP-62 = assay: Antiproliferative activity against human HOP62 cells after 48 hrs; type: functional; conditions: HOP-62, 48 h; outline: as §1
NCI-H460 = assay: Antiproliferative activity against human NCI-H460 cells after 48 hrs; type: functional; conditions: NCI-H460, 48 h; outline: as §1
UACC-62 = assay: Antiproliferative activity against human UACC62 cells after 48 hrs; type: functional; conditions: UACC-62, 48 h
Outline: (§2)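 NCI 60-cell-line screen. Lines grown in RPMI 1640 with 5% fetal bovine serum and 2 mM L-glutamine, plated at 5,000–40,000 cells/well according to doubling time, left 24 h at 37 °C in 5% CO2. Drug stocks in DMSO at 400-fold the top final concentration. Five 10-fold dilutions, 10−4 to 10−8 M, incubated 48 h. Growth read spectrophotometrically as net protein; GI50 taken as 50% reduction.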

MCF7 [3] = assay: Antiproliferative activity against human MCF7 cells after 48 hrs; type: functional, cell-based; conditions: MCF7, 48 h
UO-31 = assay: Antiproliferative activity against human UO31 cells after 48 hrs; type: functional; conditions: UO-31, 48 h; outline: as §2
T47D = assay: Antiproliferative activity against human T47D cells after 48 hrs; type: functional; outline: as §2
U-251 = assay: Antiproliferative activity against human U251 cells after 48 hrs; type: functional; conditions: U-251, 48 h; outline: as §2
MOLT-4 = assay: Antiproliferative activity against human MOLT4 cells after 48 hrs; type: functional; conditions: MOLT-4, 48 h; outline: as §1
UACC-257 = assay: Antiproliferative activity against human UACC257 cells after 48 hrs; type: functional; conditions: UACC-257, 48 h; outline: as §2
SF-268 = assay: Antiproliferative activity against human SF268 cells after 48 hrs; type: functional; conditions: SF-268, 48 h; outline: as §1
SK-OV-3 = assay: Antiproliferative activity against human SKOV3 cells after 48 hrs; type: functional; conditions: SK-OV-3, 48 h; outline: as §1
MDA-MB-435 = assay: Antiproliferative activity against human MDA-MB-435 cells after 48 hrs; type: functional; conditions: Homo sapiens, MDA-MB-435, 48 h; outline: as §1
OVCAR-5 = assay: Antiproliferative activity against human OVCAR5 cells after 48 hrs; type: functional; conditions: OVCAR-5, 48 h; outline: as §1
SK-MEL-28 = assay: Antiproliferative activity against human SKMEL28 cells after 48 hrs; type: functional; conditions: SK-MEL-28, 48 h; outline: as §1
CAKI-1 = assay: Antiproliferative activity against human CAKI1 cells after 48 hrs; type: functional; conditions: CAKI-1, 48 h; outline: as §1
NCI-H322M = assay: Antiproliferative activity against human NCI-H322M cells after 48 hrs; type: functional; outline: as §1
LOX IMVI = assay: Antiproliferative activity against human LOXIMVI cells after 48 hrs; type: functional; outline: as §1
[4] = read-out: Log LC50 (the source's name) (converted)

CCCCCCCCCCCCCCN[C@H](CO)[C@H](O)c1ccc([N+](=O)[O-])cc1.Cl
Drug uptake (MCF7 [1]): 3600 pmol
GI50 (K562): 1.86 µM
LC50 (K562): 7.76 µM
TGI (K562; read-out: Log TGI (converted)): 3.8 µM
GI50 (SK-MEL-2): 3.31 µM
LC50 (SK-MEL-2): > 100 µM
TGI (SK-MEL-2; read-out: Log TGI (converted)): 8.13 µM
GI50 (OVCAR-8): 2.29 µM
CC50 (OVCAR-8; [4]): > 100 µM
TGI (OVCAR-8; read-out: Log TGI (converted)): 5.62 µM
GI50 (RPMI-8226): 2.19 µM
CC50 (RPMI-8226; [4]): > 100 µM
TGI (RPMI-8226; read-out: Log TGI (converted)): 4.68 µM
GI50 (BT-549): 1.51 µM
LC50 (BT-549): 5.62 µM
TGI (BT-549; read-out: Log TGI (converted)): 2.88 µM
GI50 (MDA-MB-231): 2 µM
LC50 (50% lethal concentration) (MDA-MB-231): 7.76 µM
TGI (MDA-MB-231; read-out: Log TGI (converted)): 3.89 µM
GI50 (DU-145): 1.55 µM
CC50 (DU-145; [4]): 5.37 µM
TGI (DU-145; read-out: Log TGI (converted)): 2.88 µM
GI50 (HOP-92): 1.26 µM
LC50 (HOP-92): 6.17 µM
TGI (HOP-92; read-out: Log TGI (converted)): 2.75 µM
GI50 (SNB-75): 3.98 µM
CC50 (SNB-75; [4]): 60.3 µM
TGI (SNB-75; read-out: Log TGI (converted)): 26.9 µM
GI50 (HCT-15): 1.86 µM
TGI (HCT-15; read-out: Log TGI (converted)): 3.47 µM
GI50 [2]: 2 µM
LC50 [2]: 8.91 µM
TGI ([2]; read-out: Log TGI (converted)): 4.27 µM
GI50 (HOP-62): 1.91 µM
CC50 (HOP-62; [4]): 6.31 µM
TGI (HOP-62; read-out: Log TGI (converted)): 3.47 µM
GI50 (NCI-H460): 1.91 µM
TGI (NCI-H460; read-out: Log TGI (converted)): 3.55 µM
GI50 (UACC-62): 6.46 µM
LC50 (UACC-62): 75.9 µM
TGI (UACC-62; read-out: Log TGI (converted)): 24 µM
GI50 (MCF7 [3]): 1.91 µM
TGI (MCF7 [3]; read-out: Log TGI (converted)): 3.47 µM
GI50 (UO-31): 4.27 µM
LC50 (UO-31): 87.1 µM
TGI (UO-31; read-out: Log TGI (converted)): 18.6 µM
GI50 (T47D): 3.8 µM
CC50 (T47D; [4]): 87.1 µM
TGI (T47D; read-out: Log TGI (converted)): 14.1 µM
GI50 (U-251): 1.86 µM
TGI (U-251; read-out: Log TGI (converted)): 3.47 µM
GI50 (MOLT-4): 1.62 µM
LC50 (MOLT-4): 7.59 µM
TGI (MOLT-4; read-out: Log TGI (converted)): 3.55 µM
GI50 (UACC-257): 4.27 µM
CC50 (UACC-257; [4]): 93.3 µM
TGI (UACC-257; read-out: Log TGI (converted)): 20.9 µM
GI50 (SF-268): 2.09 µM
LC50 (SF-268): > 100 µM
TGI (SF-268; read-out: Log TGI (converted)): 4.9 µM
GI50 (SK-OV-3): 8.91 µM
CC50 (SK-OV-3; [4]): 79.4 µM
TGI (SK-OV-3; read-out: Log TGI (converted)): 27.5 µM
GI50 (MDA-MB-435): 1.91 µM
LC50 (MDA-MB-435): 5.75 µM
TGI (MDA-MB-435; read-out: Log TGI (converted)): 3.31 µM
GI50 (OVCAR-5): 3.72 µM
CC50 (OVCAR-5; [4]): 72.4 µM
TGI (OVCAR-5; read-out: Log TGI (converted)): 14.1 µM
GI50 (SK-MEL-28): 1.91 µM
LC50 (SK-MEL-28): 6.03 µM
TGI (SK-MEL-28; read-out: Log TGI (converted)): 3.39 µM
GI50 (CAKI-1): 7.59 µM
CC50 (CAKI-1; [4]): 67.6 µM
TGI (CAKI-1; read-out: Log TGI (converted)): 24 µM
GI50 (NCI-H322M): 4.79 µM
CC50 (NCI-H322M; [4]): 42.7 µM
TGI (NCI-H322M; read-out: Log TGI (converted)): 14.8 µM
GI50 (LOX IMVI): 1.74 µM
LC50 (LOX IMVI): 6.03 µM
TGI (LOX IMVI; read-out: Log TGI (converted)): 3.24 µM
